The sample as a whole holds a higher share of hits than the screen did.
XBP1 UPR activ = activators of adaptive arm of unfolded protein response (XBP1); AID 463104; activation, % at 20 µM; CHO-XBP1 luciferase reporter, IRE1-XBP1 UPR activation, luminescence; percent of tunicamycin response, DMSO as zero; 330,000 tested, 0.33% active;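 active = versus positive control, 20 µM dose yields 30% or more activation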
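Material – CHO cell line with stable XBP1 luciferase reporter · Buffer or medium – F12 plus 10% FBS · Compound – single point, 20 µM final compound, 1% DMSO · Schedule – 16-18 h cell attachment at 37 °C, then 6 h compound exposure · Signal – Steady-Glo luminescence read · Benchmarks – high control tunicamycin 10 µg/mL final, low control DMSO vehicle only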
B2AR ag = human beta-2 adrenergic receptor agonism by FAP; P07550; Am2.2-beta2AR cells, FAP receptor internalization, flow cytometry; response, % (concentration not given with the values); 340,000 tested, 0.43% active; AID 504454;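 active = response above a set limit, near 3 SD of response in nonfluorescent compounds, cut at about 42% in these data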
CHOP UPR activ = apoptotic UPR (CHOP) activation; CHO-CHOP luciferase reporter, luminescence; percent of tunicamycin response over DMSO baseline; activation, % at 10 µM; 330,000 tested, 0.34% active; AID 449763;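 active = at 10 µM dose, activation of 40% or more, normalized to positive control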
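Test system: CHO-CHOP cells, stable luciferase reporter of PERK-eIF2a-CHOP signalling | Quantity: 500 CHO-CHOP cells per well | Buffer or medium: F12 plus 10% serum | Compound dosing: 10 µM single point, 0.5% DMSO | Schedule: 6 h compound treatment, 37 °C | Signal: Luciferase luminescence | Control set: Tunicamycin high control, DMSO low control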
Dynein cargo inh = dynein cargo transport inhibition; 3617.4 mouse cells, GR-EGFP nuclear translocation imaging; test concentration mostly 20 µM; stimulated with dexamethasone, 1 µM; stronger effect = lower value; z-score, hits read low; 220,000 tested, 0.47% active; AID 1381;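 active = plate z-score of nuclear minus cytoplasmic receptor signal below a set negative limit, without overly bright fluorescence or cell loss, cut at about -3.5 in these data, passing the limit was not always enough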;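 also: z-score of nuclear minus cytoplasmic ring GR-EGFP intensity difference per well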
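Schedule: 48 h induction, then 1 h compound, then 30 min agonist, 37 °C. Buffer or medium: tetracycline-free induction medium containing charcoal-stripped FBS. Reagent: 1.0 µM final dexamethasone stimulus. Evaluation: nuclear versus cytoplasmic GR-EGFP signal, averaged per well. Signal: high-content fluorescence imaging after fixation.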
p-CIP stab down = p/CIP protein destabilization. Q05BA5. F442A p/CIP-EGFP cells, EGFP fluorescence, 16 h. decrease of EGFP signal, % at 10 µM. 290,000 tested, 0.01% active. AID 1984;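 active = EGFP signal decrease of at least 30% at 10 µM or well 3 SD below plate mean, unless failing retest; inactive = the rest, including hits failing retest or dose response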
Target sequence (Q05BA5 1-1403): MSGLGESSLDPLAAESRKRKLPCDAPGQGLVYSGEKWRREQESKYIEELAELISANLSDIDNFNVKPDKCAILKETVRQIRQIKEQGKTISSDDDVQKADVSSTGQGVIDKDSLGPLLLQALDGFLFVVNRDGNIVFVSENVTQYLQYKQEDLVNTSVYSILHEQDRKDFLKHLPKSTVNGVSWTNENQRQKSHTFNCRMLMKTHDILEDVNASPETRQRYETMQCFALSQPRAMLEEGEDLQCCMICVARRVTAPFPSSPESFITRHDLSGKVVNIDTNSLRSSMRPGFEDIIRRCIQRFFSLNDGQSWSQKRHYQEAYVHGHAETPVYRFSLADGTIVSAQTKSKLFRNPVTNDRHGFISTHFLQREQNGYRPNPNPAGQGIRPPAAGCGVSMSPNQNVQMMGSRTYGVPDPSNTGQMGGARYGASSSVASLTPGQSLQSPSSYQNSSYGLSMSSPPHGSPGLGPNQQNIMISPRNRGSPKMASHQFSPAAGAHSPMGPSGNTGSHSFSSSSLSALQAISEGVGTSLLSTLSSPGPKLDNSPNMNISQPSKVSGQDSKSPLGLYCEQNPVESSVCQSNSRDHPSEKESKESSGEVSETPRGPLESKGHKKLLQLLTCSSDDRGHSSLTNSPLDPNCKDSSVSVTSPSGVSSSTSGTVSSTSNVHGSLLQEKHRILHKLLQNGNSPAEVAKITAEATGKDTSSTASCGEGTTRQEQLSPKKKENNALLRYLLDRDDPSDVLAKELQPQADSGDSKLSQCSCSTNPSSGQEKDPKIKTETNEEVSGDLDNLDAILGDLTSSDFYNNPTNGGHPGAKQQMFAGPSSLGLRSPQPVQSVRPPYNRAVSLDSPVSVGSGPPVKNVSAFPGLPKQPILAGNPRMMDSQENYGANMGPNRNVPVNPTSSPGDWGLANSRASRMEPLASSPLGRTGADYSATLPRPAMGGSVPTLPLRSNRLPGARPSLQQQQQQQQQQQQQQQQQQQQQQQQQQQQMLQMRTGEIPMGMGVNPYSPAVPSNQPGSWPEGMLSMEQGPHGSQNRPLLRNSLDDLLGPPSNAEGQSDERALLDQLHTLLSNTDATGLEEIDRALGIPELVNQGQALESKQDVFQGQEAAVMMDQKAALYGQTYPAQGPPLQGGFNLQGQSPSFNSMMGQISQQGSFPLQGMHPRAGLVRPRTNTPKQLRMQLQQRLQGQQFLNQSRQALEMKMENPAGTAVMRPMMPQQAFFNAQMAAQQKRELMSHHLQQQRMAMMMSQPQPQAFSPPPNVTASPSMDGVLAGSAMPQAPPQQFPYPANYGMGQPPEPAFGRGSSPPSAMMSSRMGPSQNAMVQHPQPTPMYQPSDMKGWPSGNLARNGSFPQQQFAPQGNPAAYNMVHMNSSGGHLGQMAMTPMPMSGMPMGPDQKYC
CHOP inh = inhibitors of CHOP induction in ER stress response. CHO-K1 CHOP-promoter luciferase, tunicamycin-induced, 15-18 h. 220,000 tested, 3.8% active. inhibition, % at 10 µM;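 active = compounds that reduced the stress-induced luciferase reporter signal by more than about 70% of percent inhibition, limit read from the data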
CHOP inh conf = confirmation of CHOP induction inhibitors. shares compounds with CHOP inh. CHO-CHOP promoter luciferase reporter, tunicamycin-induced, luminescence. inhibition, % at 10 µM. 2,100 tested, 45% active;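 active = mean of three repeat readings of reporter signal inhibition above a set limit, cut at about 70% in these data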
Numbers stand for hits; n = inactive; x = not tested or not shown.

SMILES	XBP1 UPR activ	B2AR ag	CHOP UPR activ	Dynein cargo inh	p-CIP stab down	CHOP inh	CHOP inh conf
Cc1cccc(CC(=O)NCCN2CCOCC2)c1	n	n	n	x	n	x	x
O=c1c2cc(-c3ccccc3)sc2ncn1-n1cccc1	n	n	n	n	n	n	x
COC(=O)/C(=C1/Oc2ccc(C)cc2S1)C(F)(F)F	n	n	n	n	n	n	x
O=C(CCC(=O)c1ccc(Br)cc1)Nc1cccc(C(F)(F)F)c1	n	n	n	n	n	108	n
CC(=O)C1=C(O)C(=O)N(CCCn2ccnc2)C1c1ccc(Br)cc1 (stereo unspecified)	n	n	n	n	n	n	x
O=C(CSc1nc(C2CC2)nc2c1cnn2-c1ccccc1)Nc1c[nH]c(=O)[nH]c1=O	n	n	n	n	n	96	n
O=C(NNc1nc2ccccc2s1)Nc1ccc(Cl)c(Cl)c1	n	n	n	n	n	106	n
Cc1c(Br)c([N+](=O)[O-])nn1CC(=O)Nc1ccc(C(C)C)cc1	n	n	n	n	n	96	n
COc1ccc(C(=O)c2c(C(F)(F)F)oc3c2C(=O)c2ccccc2C3=O)cc1	n	n	n	n	n	106	117
NNC(=O)c1cc2c(s1)CCCCCC2	n	n	n	n	n	n	x
CCOc1cc(C(=O)CCC(=O)OCC(=O)NC(=O)NCC(C)C)ccc1O	n	n	n	n	n	n	x
O=c1c2c(-c3ccccc3)csc2nc2c3ccccc3c(NCCN3CCOCC3)nn12	x	107	x	n	n	106	n
C[C@H](NC(=O)c1nc[nH]c1C(=O)N[C@@H](Cc1ccccc1)C(=O)OC(C)(C)C)C(=O)OC(C)(C)C	n	n	n	n	n	97	100
C=CCOC(=O)C1=C(C)NC(SCC(=O)Nc2nccs2)=C(C#N)C1c1cccs1 (stereo unspecified)	n	n	n	n	n	99	n
CC(C)c1nnc(NC(=O)c2c(O)c3cccc4c3n(c2=O)CCC4)s1	n	n	n	n	n	103.8	109.3
C/C(=N\NC(=O)c1nn(C)c(C)c1Br)c1ccc(NC(=O)c2ccoc2C)cc1	n	n	n	n	n	100	115
CCOC(=O)c1ccc(Nc2ncnc3c2cnn3C)cc1	n	n	n	n	n	n	x
CSCCC1NC2(C(=O)Nc3c(C)cc(Cl)cc32)[C@@H]2C(=O)N(C3CCCC3)C(=O)[C@H]12 (stereo partly specified)	n	n	n	n	n	104	n
Cn1cnnc1SCC(=O)NC1CCCN(Cc2ccccc2F)C1 (stereo unspecified)	n	n	n	x	n	x	x
Cc1cc(/C=c2/sc3nc4ccccc4n3c2=O)c(C)n1-c1ccccn1	n	n	n	n	n	107	118
Cc1ccc(N=Cc2cc(Br)cc(Cl)c2O)cc1	n	n	n	n	n	n	x
COCCCNC(=O)c1cccn2c(=O)c3cc4ccccc4cc3nc12	n	n	n	n	n	98	n
C[C@H]1CN([C@@H](C)CO)C(=O)c2cccc(NC(=O)Nc3ccc(C(F)(F)F)cc3)c2O[C@@H]1CN(C)Cc1ccc(Cl)c(Cl)c1	n	n	n	x	x	x	x
Cc1ccc(CNC(=O)c2ccc3c(=O)c(O)c(-c4ccc(C)cc4)[nH]c3c2)cc1	n	n	n	n	n	103	n
O=C(NC(c1ccccc1)c1cc(Cl)c2cccnc2c1O)c1cccnc1 (stereo unspecified)	n	x	n	n	n	104	104
SMILES	XBP1 UPR activ	B2AR ag	CHOP UPR activ	Dynein cargo inh	p-CIP stab down	CHOP inh	CHOP inh conf
CC(C)NC(=O)c1sc2nc(-c3cccs3)cc(-c3cccs3)c2c1N	n	x	n	n	n	n	x
O=C(Cn1c2c(sc1=O)C1c3ccccc3OCC1CS2)Nc1ccc(Cl)c(Cl)c1 (stereo unspecified)	x	n	x	n	n	99	n
Cc1ccc(-n2ncc3c(SCc4ccccn4)ncnc32)c(C)c1	n	n	n	n	n	n	x
Cc1nc2c(ccc3nc(NC(=O)c4ccc5c(c4)OCCO5)sc32)s1	n	n	n	n	n	100	n
O=C(O)c1ccc(N/N=C/c2ccc(-c3ccccc3)cc2)cc1	x	n	x	n	n	n	x
CC(C)COc1ccc(/C(=N/O)c2ccccc2)cc1	n	n	n	n	n	107	92
CCN(CC)C1CCCCC1NS(=O)(=O)c1ccc(Cl)cc1 (stereo unspecified)	n	n	n	n	n	n	x
CCOc1cc(S(=O)(=O)Nc2cc(C)cc(C)c2)ccc1Cl	n	n	n	n	n	106	117
O=C(/C=C/c1ccccc1)NC(=S)NNC(=O)Cc1cccs1	n	n	n	n	n	104	n
O=C(CCCCCNc1nc(=S)[nH]c2ccccc12)NCCc1c[nH]c2ccccc12	n	n	n	n	n	n	x
COCCCC1CCN(Cc2nc(-c3ccccc3)no2)CC1	n	n	n	n	n	n	x
CC(C)(C)c1cc(CN2CCCC(O)C2)c(O)c(C(C)(C)C)c1 (stereo unspecified)	n	n	n	n	n	107	109
COc1ccc(C(=O)Nc2ccc3oc(-c4cccc(F)c4)nc3c2)cc1OC	n	n	n	n	n	n	x
Cc1ccc(-c2nc(N/N=C/c3cccnc3)c3ccccc3n2)cc1	n	n	n	n	n	n	x
CC1(C)C(C=C(Cl)Cl)C1C(=O)Nc1ccc([N+](=O)[O-])cc1 (stereo unspecified)	x	x	x	n	n	104	n
Cc1cccc2cc3c(nc12)SC(=NCC1CCCO1)N(Cc1ccco1)C3 (stereo unspecified)	n	n	n	n	n	103	n
CN(C)c1ccc(-c2nc3ccccn3c2/N=C/c2ccc(Br)cc2)cc1	n	n	n	n	n	98	75
OC(CSc1c(Cl)cccc1Cl)CN1CCN(c2ccccc2F)CC1 (stereo unspecified)	n	n	n	n	n	97	n
CCCC(=O)N1N=C(c2ccccc2)CC1c1cn(C)c2ccccc12 (stereo unspecified)	n	n	n	n	n	105.2	n
Cc1ccc(-c2nnc(SCC(=O)N/N=C/c3ccccc3C(=O)O)n2-c2ccccc2)cc1	n	x	n	n	n	n	x
O=C(COC(=O)c1cncc(Br)c1)NCC12CC3CC(CC(C3)C1)C2	n	n	n	x	x	x	x
Cc1nc2nc(-c3ccc(F)cc3)cn2nc1C	n	n	n	x	n	x	x
Oc1ccc(-c2cn3c(n2)SCC3)cc1	n	n	n	n	n	n	x

Source: PubChem BioAssay (several laboratories)
